In ChEMBL document CHEMBL1144847, “Novel uracil-based 2-aminoanilide and 2-aminoanilide-like derivatives: histone deacetylase inhibition and in-cell activities” (Bioorg Med Chem Lett, 2008):
The source made the active and inactive calls. No cut-off for these calls is given here.

Assays:
U-937 [1] = experiment: Induction of apoptosis in human U937 cells at 5 uM after 30 hrs; type: functional
Outline: (§1)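 U937 cells exposed at 5 µM for 30 h; apoptosis quantified by Annexin V/propidium iodide double staining, expressed as percent apoptotic cells; SAHA and MS-275 at 5 µM as references.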

U-937 [2] = experiment: Induction of granulocytic differentiation in human U937 cells; type: functional, cell-based
Outline: (§2)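 U937 cells stimulated 30 h at 5 µM; granulocytic differentiation measured as CD11c expression, reported as percent CD11c-positive/PI-negative cells; SAHA and MS-275 at 5 µM as references.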

U-937 [3] = experiment: Induction of p21 expression in human U937 cells; type: functional, cell-based
Outline: (§3)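 U937 cells exposed at 5 µM for 24 h; induction of p21WAF1/CIP1 assessed alongside histone H3 and α-tubulin acetylation.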

U-937 [4] = experiment: Induction of granulocytic differentiation in human U937 cells assessed as CD11c expression at 5 uM after 30 hrs; type: functional; outline: as §2
U-937 [5] = experiment: Induction of histone H4 hyperacetylation in human U937 cells; type: functional, cell-based
U-937 [6] = experiment: Induction of alpha tubulin hyperacetylation in human U937 cells; type: functional, cell-based
Outline: (§4)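 U937 cells exposed at 5 µM for 24 h; acetylation of histone H3 and α-tubulin assessed as markers of class I HDAC and HDAC6 inhibition, respectively.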

U-937 [7] = experiment: Induction of apoptosis in human U937 cells; type: functional, cell-based; outline: as §1
U-937 [8] = experiment: Induction of p21 expression in human U937 cells at 5 uM after 24 hrs; type: functional, cell-based; outline: as §3
Histone deacetylase 1 = Histone deacetylase 1 (Homo sapiens, UniProt Q13547); experiment: Inhibition of human HDAC1 in U937 cells by immunoprecipitation assay; type: cell-based, U-937
Histone deacetylase 4 = Histone deacetylase 4 (Homo sapiens, UniProt P56524); experiment: Inhibition of human HDAC4 in U937 cells by immunoprecipitation assay; type: cell-based, U-937
U-937 [9] = experiment: Cell cycle arrest in human U937 cells assessed as accumulation at G2 phase at 5 uM after 30 hrs; type: functional, cell-based
Outline: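 U937 human leukemia cells exposed to compound at 5 µM for 30 h; cell-cycle distribution analysed, arrest read as accumulation in S or G2 phase; SAHA and MS-275 at 5 µM as reference drugs.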

U-937 [10] = experiment: Induction of histone H3 hyperacetylation in human U937 cells at 5 uM; type: functional, cell-based; outline: as §4
U-937 [11] = experiment: Induction of alpha tubulin hyperacetylation in human U937 cells at 5 uM; type: functional, cell-based; outline: as §4
U-937 [12] = experiment: Induction of histone H4 hyperacetylation in human U937 cells at 5 uM; type: functional, cell-based

Chain of Histone deacetylase 1 (Q13547 whole entry): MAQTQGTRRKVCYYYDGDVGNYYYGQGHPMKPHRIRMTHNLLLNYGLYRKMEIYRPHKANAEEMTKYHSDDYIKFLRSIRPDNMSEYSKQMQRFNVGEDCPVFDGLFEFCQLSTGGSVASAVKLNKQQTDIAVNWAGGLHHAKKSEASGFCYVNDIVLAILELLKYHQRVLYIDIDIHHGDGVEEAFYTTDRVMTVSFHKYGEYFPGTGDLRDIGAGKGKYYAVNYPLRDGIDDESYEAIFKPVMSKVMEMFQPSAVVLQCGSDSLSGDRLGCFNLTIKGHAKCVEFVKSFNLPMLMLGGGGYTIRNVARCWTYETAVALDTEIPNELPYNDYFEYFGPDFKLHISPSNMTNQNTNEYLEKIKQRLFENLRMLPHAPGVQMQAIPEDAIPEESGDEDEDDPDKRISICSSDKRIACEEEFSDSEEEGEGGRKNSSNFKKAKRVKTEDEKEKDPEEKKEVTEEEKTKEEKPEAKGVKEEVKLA
Chain of Histone deacetylase 4 (P56524 whole entry): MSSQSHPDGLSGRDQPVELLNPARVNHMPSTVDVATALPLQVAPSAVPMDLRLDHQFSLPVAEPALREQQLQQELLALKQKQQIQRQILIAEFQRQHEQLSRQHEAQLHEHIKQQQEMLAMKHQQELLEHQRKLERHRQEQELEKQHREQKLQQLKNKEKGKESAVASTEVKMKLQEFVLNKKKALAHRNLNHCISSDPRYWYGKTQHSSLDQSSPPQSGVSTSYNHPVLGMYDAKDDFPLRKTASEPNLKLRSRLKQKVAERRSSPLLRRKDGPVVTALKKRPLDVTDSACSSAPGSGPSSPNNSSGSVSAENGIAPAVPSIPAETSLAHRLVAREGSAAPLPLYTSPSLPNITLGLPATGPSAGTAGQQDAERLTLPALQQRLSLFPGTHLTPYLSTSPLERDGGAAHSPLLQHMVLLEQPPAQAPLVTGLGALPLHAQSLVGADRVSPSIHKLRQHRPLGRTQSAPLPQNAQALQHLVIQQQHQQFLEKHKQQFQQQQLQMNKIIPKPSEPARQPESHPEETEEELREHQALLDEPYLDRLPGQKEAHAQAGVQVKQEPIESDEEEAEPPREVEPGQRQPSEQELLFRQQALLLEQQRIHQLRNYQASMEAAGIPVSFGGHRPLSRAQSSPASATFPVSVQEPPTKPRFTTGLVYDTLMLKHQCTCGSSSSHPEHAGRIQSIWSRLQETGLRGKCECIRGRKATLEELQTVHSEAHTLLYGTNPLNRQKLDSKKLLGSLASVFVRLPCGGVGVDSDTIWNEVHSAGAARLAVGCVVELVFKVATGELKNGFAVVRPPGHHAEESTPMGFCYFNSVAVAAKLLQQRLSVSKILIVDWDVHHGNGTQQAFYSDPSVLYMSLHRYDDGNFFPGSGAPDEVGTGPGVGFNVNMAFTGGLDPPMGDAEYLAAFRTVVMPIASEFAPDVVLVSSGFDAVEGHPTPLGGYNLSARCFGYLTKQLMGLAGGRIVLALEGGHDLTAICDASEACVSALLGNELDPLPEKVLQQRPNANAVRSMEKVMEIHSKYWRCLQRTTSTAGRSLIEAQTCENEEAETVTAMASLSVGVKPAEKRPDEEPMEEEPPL

| SMILES | Activity (U-937 [1]) | Activity (U-937 [4]) | Activity (U-937 [8]) | further results |
| --- | --- | --- | --- | --- |
| O=C(CCCCCCC(=O)Nc1ccccc1)NO [VORINOSTAT] | 16.8% | 21.5% |  | Activity (U-937 [2]): Active; Activity (U-937 [3]): Active; Activity (U-937 [5]): Active; Activity (U-937 [6]): Active; Activity (U-937 [7]): Active |
| Nc1ccccc1NC(=O)CCCCCc1nc(-c2ccccc2)cc(=O)[nH]1 | 4.8% |  | Active |  |
| Nc1cccc2cccc(NC(=O)CCCCSc3nc(-c4ccccc4)cc(=O)[nH]3)c12 |  | 30.3% | Active |  |
| Nc1ccccc1NC(=O)CCCCCc1nc(-c2ccc(-c3ccccc3)cc2)cc(=O)[nH]1 |  | 45.9% | Active |  |
| O=C(CCCCCC(=O)Nc1ccccc1O)Nc1ccccc1 |  | 36.6% |  |  |
| Nc1ccccc1NC(=O)c1ccc(CNC(=O)OCc2cccnc2)cc1 [ENTINOSTAT] | 3.5% | 30.8% |  | Activity (U-937 [2]): Active; Activity (U-937 [5]): Active; Activity (U-937 [6]): inactive; Activity (U-937 [7]): inactive |
| Nc1ccccc1NC(=O)CCCCSc1nc(-c2ccccc2)cc(=O)[nH]1 |  |  | Active |  |
| Nc1cccc2cccc(NC(=O)CCCCCc3nc(-c4ccc(-c5ccccc5)cc4)cc(=O)[nH]3)c12 |  | 67.6% |  |  |
| Nc1ccccc1NC(=O)c1ccc(CSc2nc(-c3ccccc3)cc(=O)[nH]2)cc1 |  | 47.6% | Active | IC50 (Histone deacetylase 1): 0.2 µM; IC50 (Histone deacetylase 4): 125 µM; Activity (U-937 [9]): Active |
| Nc1ccccc1NC(=O)CCCCCC(=O)Nc1ccccc1 |  | 18.3% |  | Activity (U-937 [10]): Active; Activity (U-937 [11]): inactive; Activity (U-937 [12]): Active |
